Assay outcomes: PubChem BioAssay, Johns Hopkins Ion Channel Center
MrgX1 allo act = human MrgX1 positive allosteric modulation, primary screen; AID 588675; actives 0.63% (n = 310,000); MrgX1-HEK293, Fluo-4 calcium flux, FDSS; hits give high values; B-score at 10 µM;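 active = plate-corrected calcium response at least 3 library SD above typical, normal starting fluorescence, not activating the receptor alone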;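 also: compound read alongside a low EC10 to EC30 dose of BAM8-22 agonist; peak minus trough fluorescence over baseline measured at the second addition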
Target sequence (Q96LB2 whole entry, looked up): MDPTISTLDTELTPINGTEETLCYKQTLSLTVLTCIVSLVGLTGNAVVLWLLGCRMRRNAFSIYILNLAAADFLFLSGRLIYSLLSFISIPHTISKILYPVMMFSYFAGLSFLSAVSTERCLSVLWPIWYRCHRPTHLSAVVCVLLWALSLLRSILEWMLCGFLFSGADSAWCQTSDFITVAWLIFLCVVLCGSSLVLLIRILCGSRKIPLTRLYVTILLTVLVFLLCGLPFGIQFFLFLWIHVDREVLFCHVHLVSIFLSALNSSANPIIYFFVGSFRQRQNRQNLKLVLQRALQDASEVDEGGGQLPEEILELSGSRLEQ
RGS4 inh = inhibitors of human RGS4. P49798. actives 0.45% (n = 310,000). B-score at 10 µM. AID 463165. HEK293 M3R/RGS4 inducible, Fluo-4 calcium flux; hits give high values; triggered by carbachol at its EC20;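 active = B-score, a plate-corrected calcium signal, over three deviations above library mean, with baseline fluorescence within five deviations of library mean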;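 also: RGS4 expression induced by doxycycline in cells with stable M3 receptor; B-score is computed from the integrated fluorescence ratio over baseline after carbachol; higher B-score means a larger calcium signal and so more RGS4 inhibition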
Target sequence (P49798 whole entry, looked up): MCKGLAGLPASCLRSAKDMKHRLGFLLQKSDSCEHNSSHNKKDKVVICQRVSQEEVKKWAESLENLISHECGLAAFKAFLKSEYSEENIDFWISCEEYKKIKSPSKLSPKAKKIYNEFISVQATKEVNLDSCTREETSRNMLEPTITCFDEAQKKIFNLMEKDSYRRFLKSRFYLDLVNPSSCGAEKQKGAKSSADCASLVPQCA
RGS4 pot = RGS4 potentiation or activation. HEK293 M3R/inducible RGS4, carbachol calcium flux Fluo4; hits give low values. B-score at 10 µM. actives 0.92% (n = 310,000);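 active = B-score of the integrated calcium signal more than 4 SD below the library mean, with starting fluorescence not abnormally high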;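 also: negative B-score means reduced calcium response which marks RGS4 activation or potentiation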
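test system = M3R-expressing HEK293 line, RGS4 induced by doxycycline | probe or stimulus = carbachol at ECmax as muscarinic agonist stimulus | timing = dye loading 30 min 37 °C, buffer rest 30 min RT | signal = calcium dye Fluo4 fluorescence | evaluation = B score from integrated fluorescence ratio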
MrgX1 antagonist = antagonists of human MrgX1 receptor. MRGX1-HEK293 calcium flux, Fluo-4, BAM8-22 antagonism; hits give low values. B-score at 10 µM. actives 1.3% (n = 310,000);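 active = calcium-response B-score plate-corrected more than 3 library SD below zero, starting fluorescence within 5 deviations, no agonist response on first addition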;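 also: peak minus trough fluorescence over baseline after final BAM8-22 challenge near maximal dose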
MrgX1 ag = human MrgX1 receptor agonism, primary screen | MrgX1-HEK293 cells, Fluo-4 calcium fluorescence, agonist mode; hits give high values | B-score at 10 µM | AID 588627 | actives 0.44% (n = 310,000) | Q96LB2;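 active = calcium response B-score plate-corrected fluorescence ratio at least 3 library SD, with starting fluorescence B-score inside 5 SD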
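Assay system: stable human MrgX1 HEK293 cell line. Quantity: 15,000 cells per well. Schedule: cells plated overnight, dye loaded 0.5 h 37 °C, 0.5 h room temperature. Detection: Fluo-4 NW calcium-flux fluorescence, kinetic read. Read-out basis: peak-minus-minimum fluorescence over baseline, converted to B scores. Control set: positive and negative control wells on each plate.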
RGS4 act valid = RGS4 activation, validation assay; inhibition, % at 10 µM; actives 89% (n = 1,100); shares compounds with RGS4 pot; HEK293 M3R/RGS4 inducible, carbachol calcium flux Fluo4; AID 602282;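 active = inhibition above 3 SD of the buffer control wells, cut at about 41% in these data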;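 also: signal is the integrated peak-minus-minimum Fluo4 fluorescence over baseline ratio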
M3R Ca counter = activity in cells without induced RGS4 expression | actives 82% (n = 1,100) | AID 602283 | inhibition, % at 10 µM | shares compounds with RGS4 pot | HEK293 M3R non-induced RGS4, Fluo4 calcium flux; after carbachol challenge at its EC90;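 active = inhibition exceeding 3 SD of buffer-only control wells, cut at about 26% in these data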;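 also: percent drop in integrated peak-minus-baseline over baseline Fluo4 ratio after carbachol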
An asterisk follows results filed as active. This is a sample that favours compounds with a hit; in the whole collection about 3.5% have one here.

For CC12CNCC(C)(CN(C(c3ccccc3)c3ccccc3)C1)C2 the results were MrgX1 allo act inactive, RGS4 inh inactive, RGS4 pot -7.66*, MrgX1 antagonist inactive, MrgX1 ag inactive, RGS4 act valid 66.0* and M3R Ca counter 27.3*.
Cc1ncc(CN2CCCC(C(=O)Nc3ccc(-c4cscn4)cc3)C2)cn1 (stereo not drawn) was read as MrgX1 allo act inactive, RGS4 inh inactive, RGS4 pot inactive, MrgX1 antagonist inactive and MrgX1 ag inactive.
CCOC(=O)c1ccccc1NC(=O)COC(=O)C1CCCC1 was read as MrgX1 allo act inactive, RGS4 inh inactive, RGS4 pot inactive, MrgX1 antagonist inactive and MrgX1 ag inactive.
For Cc1ccc(Nc2nc(Cl)nc(NC(C)(C)C)n2)cc1 the results were MrgX1 allo act inactive, RGS4 inh inactive, RGS4 pot -8.18*, MrgX1 antagonist inactive, MrgX1 ag inactive, RGS4 act valid 71.0* and M3R Ca counter 38.8*.
Screening CN(CC(=O)NC1CCN(Cc2ccccc2)CC1)S(=O)(=O)c1ccc2c(c1)c(=O)n(C)c(=O)n2C returned MrgX1 allo act inactive, RGS4 inh inactive, RGS4 pot -9.39*, MrgX1 antagonist inactive, MrgX1 ag inactive, RGS4 act valid 75.5* and M3R Ca counter 47.3*.
For C=CCOc1cccc(C(=O)Nc2ncn[nH]2)c1 the results were MrgX1 allo act inactive, RGS4 inh inactive, RGS4 pot inactive, MrgX1 antagonist inactive and MrgX1 ag inactive.
Screening OC(CN1CCN(C(c2ccccc2)c2ccccc2)CC1)c1ccc(Br)cc1 (stereo not drawn) returned MrgX1 allo act inactive, RGS4 inh inactive, RGS4 pot -13.2*, MrgX1 antagonist inactive, MrgX1 ag inactive, RGS4 act valid 92.5* and M3R Ca counter 78.8*.
COc1ccc(S(=O)(=O)N2CCC(N3CCN(Cc4ccccc4)CC3)CC2)cc1 was read as MrgX1 allo act inactive, RGS4 inh inactive, RGS4 pot -8.02*, MrgX1 antagonist inactive, MrgX1 ag inactive, RGS4 act valid 86.5* and M3R Ca counter 49.8*.
C[N+]1(CCCOC(=O)C2(c3ccccc3)CCCC2)CCOCC1 was read as MrgX1 allo act inactive, RGS4 inh inactive, RGS4 pot inactive, MrgX1 antagonist inactive and MrgX1 ag inactive.
COc1ccccc1CN1CCC(CNS(=O)(=O)c2cc(-c3onc(C)c3C)ccc2OC)CC1 was read as MrgX1 allo act inactive, RGS4 inh inactive, RGS4 pot -7.98*, MrgX1 antagonist inactive, MrgX1 ag inactive, RGS4 act valid 90.5* and M3R Ca counter 64.8*.
For O=C(COC(=O)Cc1ccccc1F)Nc1cccc(F)c1 the results were MrgX1 allo act inactive, RGS4 inh inactive, RGS4 pot inactive, MrgX1 antagonist inactive and MrgX1 ag inactive.
CCC(C)c1ccccc1NC(=O)CN1CCN(C/C=C/c2ccccc2)CC1 (stereo not drawn) was read as MrgX1 allo act inactive, RGS4 inh inactive, RGS4 pot -10.3*, MrgX1 antagonist inactive, MrgX1 ag inactive, RGS4 act valid 76.0* and M3R Ca counter 83.8*.
O=C(/C=C\c1ccccc1)Nc1nccs1 was read as MrgX1 allo act inactive, RGS4 inh inactive, RGS4 pot inactive, MrgX1 antagonist inactive and MrgX1 ag inactive.
For CC(=O)/C(C(=N)N1CCN(C(c2ccccc2)c2ccccc2)CC1)=C(\C)O the results were MrgX1 allo act inactive, RGS4 inh inactive, RGS4 pot -9.24*, MrgX1 antagonist inactive, MrgX1 ag inactive, RGS4 act valid 81.0* and M3R Ca counter 83.8*.
For CCC(=O)N1CCN(c2ccc(NC(=O)COc3ccc(C)cc3C)cc2)CC1 the results were MrgX1 allo act inactive, RGS4 inh inactive, RGS4 pot inactive, MrgX1 antagonist inactive and MrgX1 ag inactive.
For CCn1ncc(CN2CCCC(C(=O)c3cccc(OC(C)C)c3)C2)c1C (stereo not drawn) the results were MrgX1 allo act inactive, RGS4 inh inactive, RGS4 pot -10.4*, MrgX1 antagonist inactive, MrgX1 ag inactive, RGS4 act valid 83.5* and M3R Ca counter 38.3*.
For C=C(C)Cn1c(SCC(=O)O)nnc1-c1ccccc1 the results were MrgX1 allo act inactive, RGS4 inh inactive, RGS4 pot inactive, MrgX1 antagonist inactive and MrgX1 ag inactive.
`C/C(=N\NC(=O)c1nnn(-c2nonc2N)c1CN1CCCCC1)c1ccccc1O` gave MrgX1 allo act inactive, RGS4 inh inactive, RGS4 pot inactive, MrgX1 antagonist inactive and MrgX1 ag inactive.
Screening CCCN1CCc2c(sc(NC(=O)c3ccc(S(=O)(=O)N(C)c4ccccc4)cc3)c2C(=O)NC)C1 returned MrgX1 allo act inactive, RGS4 inh inactive, RGS4 pot -9.53*, MrgX1 antagonist inactive, MrgX1 ag inactive, RGS4 act valid 84.0* and M3R Ca counter 52.3*.
CC1(C)CC(=O)C2=C(C1)OC(N)=C(C#N)C2c1cn(-c2ccccc2)nc1-c1ccccc1 (stereo not drawn) was read as MrgX1 allo act inactive, RGS4 inh inactive, RGS4 pot -10.9*, MrgX1 antagonist inactive, MrgX1 ag inactive, RGS4 act valid 0.0 and M3R Ca counter 0.0.
For CCCN1CCc2c(sc(NC(=O)C3CCN(S(=O)(=O)c4cccs4)CC3)c2C(N)=O)C1 the results were MrgX1 allo act inactive, RGS4 inh inactive, RGS4 pot inactive, MrgX1 antagonist inactive and MrgX1 ag inactive.
Screening O=C(NCc1ccccc1)c1ccccc1C(=O)c1ncc[nH]1 returned MrgX1 allo act inactive, RGS4 inh inactive, RGS4 pot inactive, MrgX1 antagonist inactive and MrgX1 ag inactive.
`CCC1CCCCN1CCCNC(=O)c1ccc(CS(=O)(=O)c2ccccc2OC)o1` (stereo not drawn) gave MrgX1 allo act inactive, RGS4 inh inactive, RGS4 pot inactive, MrgX1 antagonist inactive and MrgX1 ag inactive.
O=c1cc(C23CC4CC(CC(C4)C2)C3)[nH][nH]1 was read as MrgX1 allo act inactive, RGS4 inh inactive, RGS4 pot inactive, MrgX1 antagonist inactive and MrgX1 ag inactive.
`COc1ccc(S(=O)(=O)Nc2cccc(F)c2)cc1C` gave MrgX1 allo act inactive, RGS4 inh inactive, RGS4 pot inactive, MrgX1 antagonist inactive and MrgX1 ag inactive.
For N#Cc1c(C(F)(F)F)cc(Cc2ccccc2)nc1SCC(=O)NCC(=O)O the results were MrgX1 allo act inactive, RGS4 inh inactive, RGS4 pot inactive, MrgX1 antagonist inactive and MrgX1 ag inactive.
